The values that follow come from ChEMBL document CHEMBL1138826, “New 1,4-dihydropyridines endowed with NO-donor and calcium channel agonist properties” (J Med Chem, 2004).

Where only a bound is given, the exact number is not on record here.

For data set [1], the species on record is Rattus norvegicus. Put plainly: Capacity to increase [Ca2+] entry into the vascular smooth muscle was evaluated on rat aorta strips partially depolarized with 10 mM K+ relative to 50 mM KCl. The format is functional, Muscle tissue. Put shortly:
(§1)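 Thoracic aorta cut helically, endothelium removed, three strips per vessel, 0.7 g tension, isotonic recording. Equilibrated 1 h, then depolarized twice with 50 mM KCl at 60 min intervals. Cumulative contraction curves run in 10 mM KCl, protected from light. EC50 is the mean of 5-7 determinations.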

For data set [2], the species on record is Rattus norvegicus. Put plainly: Positive inotropic activity on rat papillary muscle electrically stimulated by unipolar square wave pulses. It is filed as functional. The following applies: Muscle tissue. Put shortly:
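Electrically driven rat papillary muscle, 90 min equilibration. Cumulative curves in half-log steps, each step after a plateau, in the presence of 1 µM propranolol and 0.1 µM prazosin added 15 min beforehand. One curve per tissue. EC50 is the mean of 5-7 determinations.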

The species named for data set [3] is Rattus norvegicus. Put plainly: Capacity to increase [Ca2+] entry into the vascular smooth muscle was evaluated on rat aorta strips partially depolarized with 10 mM K. The format is functional. Conditions: Muscle tissue. A digest of the protocol:
as §1

The target of data set [4] is T1, Voltage-gated L-type calcium channel (Rattus norvegicus, UniProt P22002+Q02485+P27732). As to the kind of experiment: Agonistic potency, mean percentage of increased Ba2+ currents at -20 mV; Range = 200-240%. It is filed as functional. Put shortly: (§2)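 Whole-cell patch clamp on cultured rat insulinoma RINm5F cells at 22 °C. External solution (mM): 125 NaCl, 10 BaCl2, 1 MgCl, 10 HEPES pH 7.3, 300 nM TTX. Internal solution CsCl/TEACl/EGTA-based with ATP and GTP. Held at -60 mV, stepped to -20 mV, returned to -40 mV. Compounds at 3 µM by fast superfusion. Result is % increase of L-type Ba2+ current, after subtracting the current insensitive to 3 µM nifedipine; 5-22 cells.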

Data set [5] has as its target T1, Voltage-gated L-type calcium channel. As to the kind of experiment: Effect on L-type [Ca2+] channels of rat RIN-m5F insulinoma cells in 10 mM Ba2+, -60 mV holding potential at 3 uM, -20 mV. It is filed as functional. A digest of the protocol: as §2
The species entered for data set [6] is Rattus norvegicus. As to the kind of experiment: Capacity to increase [Ca2+] entry into the vascular smooth muscle was evaluated on rat aorta strips partially depolarized with 10 mM K+ in the presence of 1 uM ODQ. The format is functional. The following applies: Muscle tissue. A digest of the protocol:
(§3)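 Endothelium-denuded rat thoracic aorta strips under 0.7 g tension, precontracted twice with 50 mM KCl. Cumulative contraction curves in 10 mM KCl, in light-protected conditions, with 1 µM ODQ added at least 15 min before the first agonist concentration. EC50 is the mean of 5-7 determinations.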

The species entered for data set [7] is Rattus norvegicus. As to the kind of experiment: Positive inotropic activity on rat papillary muscle electrically stimulated by unipolar square wave pulses in the presence of 1 uM ODQ. The following applies: Muscle tissue. It is filed as functional. A digest of the protocol: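 Electrically stimulated rat papillary muscle with 1 µM propranolol and 0.1 µM prazosin, plus 1 µM ODQ added at least 15 min before the first dose. Cumulative half-log concentration-response curve, one per tissue, after 90 min equilibration. EC50 is the mean of 5-7 determinations.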

The species entered for data set [8] is Rattus norvegicus. Put plainly: Capacity to increase [Ca2+] entry into the vascular smooth muscle was evaluated on rat aorta strips partially depolarized with 10 mM K+ relative to 50 mM KCl in the presence of 1 uM ODQ. The format is functional, Muscle tissue. A digest of the protocol:
as §3

The species entered for data set [9] is Rattus norvegicus. As to the kind of experiment: Capacity to increase [Ca2+] entry into the vascular smooth muscle was evaluated on rat aorta strips partially depolarized with 10 mM K+; No effect. It is filed as functional, Muscle tissue. A digest of the protocol:
as §1

`CO/C(O)=C1/C(C)=NC(C)=C([N+](=O)[O-])C1c1ccccc1OCc1nonc1C` (stereo unspecified) came in with a Max in the data set listed under Rattus norvegicus [1] of 85%. For the same compound, the EC50 in the data set filed under Rattus norvegicus [2] is 820 nM; in the data set listed under Rattus norvegicus [3] it was 57 nM. The Agonistic potency in data set [4] is reported as below 240%.
In the case of `COC(=O)C1=C(C)NC(C)=C([N+](=O)[O-])C1c1ccccc1C(F)(F)F` (stereo unspecified), the Max in the data set filed under Rattus norvegicus [1] was 84%. Moreover, the EC50 was 170 nM in the data set listed under Rattus norvegicus [2] and 18 nM in the data set listed under Rattus norvegicus [3]. The Increase in [5] amounted to 320%.
On to `CO/C(O)=C1/C(C)=NC(C)=C([N+](=O)[O-])C1c1ccccc1OCc1no[n+]([O-])c1C` (stereo unspecified), for which the Max in the data set listed under Rattus norvegicus [1] was 80%; in the data set filed under Rattus norvegicus [8], 83%. The EC50 in the data set listed under Rattus norvegicus [6] turned out to be 110 nM; in the data set filed under Rattus norvegicus [2], 1200 nM; in the data set filed under Rattus norvegicus [7], 1300 nM; in the data set listed under Rattus norvegicus [3], 100 nM. For the same compound, in [4], the Agonistic potency was below 240%.
As for `CO/C(O)=C1/C(C)=NC(C)=C([N+](=O)[O-])C1c1ccccc1OCc1nonc1C#N` (stereo unspecified), the Max in the data set listed under Rattus norvegicus [1] worked out at 62%. Further, the EC50 amounted to 1500 nM in the data set listed under Rattus norvegicus [2] and 120 nM in the data set listed under Rattus norvegicus [3]. Further, the Agonistic potency in data set [4] is below 240%.
On to `CO/C(O)=C1/C(C)=NC(C)=C([N+](=O)[O-])C1c1ccccc1OCc1no[n+]([O-])c1C#N` (stereo unspecified), for which the Max in the data set listed under Rattus norvegicus [1] is listed as 0%; in the data set filed under Rattus norvegicus [8], 29%. For the same compound, the EC50 was 210 nM in the data set filed under Rattus norvegicus [6], 5200 nM in the data set listed under Rattus norvegicus [2], 5000 nM in the data set filed under Rattus norvegicus [7] and “Not Active” in the data set listed under Rattus norvegicus [9]. In addition, the Agonistic potency in data set [4] is listed as below 240%.

One may read the EC50 as the concentration needed to bring the measured effect to its halfway point.
